The source of these data is ChEMBL document CHEMBL2086298, “Synthesis and biological evaluation of fatty acyl ester derivatives of (-)-2',3'-dideoxy-3'-thiacytidine” (J Med Chem, 2012).

The subject of data set [1] is Human immunodeficiency virus 1. The data set is described as follows: Antiviral activity against HIV1 3B assessed as inhibition of infection in HeLa P4/R5 cells expressing CD4 receptor and beta-gal incubated for 2 hrs followed by compound-wash out measured after 46 hrs by single round infection MAGI assay. Format: functional, organism-based. The following applies: Human immunodeficiency virus 1, 3B. An outline of the steps:
(§1)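 P4R5 MAGI cells (CD4 and coreceptor expressing) were seeded at 1.2 × 10⁴ cells/well about 18 h before infection. They were exposed for 2 h at 37 °C to cell-free HIV-1 with or without compound, then washed and cultured 46 h more. Infection was read by β-galactosidase reporter chemiluminescence as a percentage of untreated infection. EC₅₀ came from regression, with triplicate wells per concentration.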

Data set [2] has as its system Human immunodeficiency virus 1. Briefly: Antiviral activity against HIV1 BaL assessed as inhibition of infection in HeLa P4/R5 cells expressing CD4 receptor and beta-gal incubated for 2 hrs followed by compound-wash out measured after 46 hrs by single round infection MAGI assay. The format is functional, organism-based. The following applies: Human immunodeficiency virus 1, BaL. In short, it runs like this:
as §1

Another data set has as its system HeLa. Briefly: Cytotoxicity against human HeLa P4/R5 cells incubated for 2 hrs followed by compound-wash out measured after 46 hrs by MTT assay. In general terms: Tetrazolium dyes change colour on reduction, which living cells bring about.
The test system of data set [3] is Human immunodeficiency virus 1. The data set is described as follows: Antiviral activity against HIV1 by cell-based assay. Format: functional, organism-based.
Data set [4] is described as follows: Cytotoxicity against PHA-stimulated human PBMC incubated for 6 hrs followed by compound-wash out measured after 6 days. Format: cell-based. An outline of the steps: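 PHA-P-stimulated PBMCs pooled from at least two normal donors were exposed to compound dilutions for 6 h. Cells were then washed by medium replacement and centrifugation (~200g, 10 min) and cultured 6 days or until peak RT activity. Cytotoxicity was monitored by MTS on the same plates used for antiviral testing, alongside drug-plus-medium control wells without cells.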

For data set [5], the system named is Human immunodeficiency virus 1. Briefly: Antiviral activity against HIV1 94US3393IN clade B clinical isolate infected in PHA-stimulated human PBMC assessed as inhibition of viral replication incubated for 6 hrs followed by compound-wash out measured after 6 days by liquid scintillation counting. Format: functional, organism-based. The following applies: Human immunodeficiency virus 1, 94US3393IN clade B.

Data set [6] has as its system Human immunodeficiency virus 1. Briefly: Antiviral activity against HIV1 98USMSC5016 clade C clinical isolate infected in PHA-stimulated human PBMC assessed as inhibition of viral replication incubated for 6 hrs followed by compound-wash out measured after 6 days by liquid scintillation counting. The following applies: Human immunodeficiency virus 1, 98USMSC5016 clade C. The format is functional, organism-based.

The test system of data set [7] is Human immunodeficiency virus 1. Briefly: Antiviral activity against NNTRI-resistant HIV1 A-17 clade B clinical isolate infected in PHA-stimulated human PBMC assessed as inhibition of viral replication incubated for 6 hrs followed by compound-wash out measured after 6 days by liquid scintillation counting. Format: functional, organism-based. The settings on record: Human immunodeficiency virus 1, A-17 clade B.

The test system of data set [8] is Human immunodeficiency virus 1. The data set is described as follows: Antiviral activity against NRTI-resistant HIV1 71361-1 clade B clinical isolate infected in PHA-stimulated human PBMC assessed as inhibition of viral replication incubated for 6 hrs followed by compound-wash out measured after 6 days by liquid scintillation counting. The settings on record: Human immunodeficiency virus 1, 71361-1 clade B. The format is functional, organism-based.

The subject of data set [9] is Human immunodeficiency virus 1. Briefly: Antiviral activity against multidrug-resistant HIV1 4755-5 clade B clinical isolate infected in PHA-stimulated human PBMC assessed as inhibition of viral replication incubated for 6 hrs followed by compound-wash out measured after 6 days by liquid scintillation counting. Format: functional, organism-based. The following applies: Human immunodeficiency virus 1, 4755-5 clade B.

Data set [10] has as its system CCRF-CEM. The data set is described as follows: Cellular uptake in human CCRF-CEM cells at 50 uM after 1 hr by HPLC analysis. Format: ADME, cell-based. An outline of the steps:
(§2)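 CCRF-CEM cells were grown in serum-free RPMI to ~70–80% confluency (1 × 10⁶ cells/mL), then given medium containing 50 μM compound at 37 °C for 1–72 h. Pellets were washed in ice-cold PBS and extracted with methanol/chloroform/isopropanol (4:3:1), then filtered. Parent ester and products were tracked by analytical HPLC at 265 nm using a water/acetonitrile (0.1% TFA) gradient.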

For data set [11], the system named is CCRF-CEM. The data set is described as follows: Drug metabolism in human CCRF-CEM cells assessed as compound hydrolysis at 50 uM after 1 hr by HPLC analysis. Format: ADME, cell-based. An outline of the steps: as §2
In data set [12] the test system is CCRF-CEM. The data set is described as follows: Drug metabolism in human CCRF-CEM cells assessed as compound hydrolysis at 50 uM after 1 hr by HPLC analysis.
For data set [13], the system named is Human immunodeficiency virus. Briefly: Antiviral activity against HIV infected in human CEM-SS cells. Format: functional, organism-based. The following applies: Human immunodeficiency virus 1, CEM-SS.
Data set [14] relates to Human immunodeficiency virus 1. The data set is described as follows: Ratio of lamivudine EC50 to compound EC50 for HIV1 by cell-based assay. Format: functional.

One may read the EC50 as the concentration at which the effect is half-maximal. In the case of `CCSCCCCCCCCCCCC(=O)Nc1ccn([C@@H]2CS[C@H](CO)O2)c(=O)n1`, the results for the EC50 (in data set [1]; in data set [2]; in the data set with HeLa) were 5.3 µM, 0.4 µM and more than 212 µM, respectively.
In the same order, the values of `[N-]=[N+]=NCCCCCCCCCCCC(=O)Nc1ccn([C@@H]2CS[C@H](COC(=O)CCCCCCCCCCCN=[N+]=[N-])O2)c(=O)n1` are 148 µM, 72.6 µM and more than 148 µM.
As a reminder, the CC50 is the concentration at which the toxic effect on the cells reaches its halfway point. Read a high CC50 as lower toxicity to the cells. `Nc1ccn([C@@H]2CS[C@H](CO)O2)c(=O)n1` [LAMIVUDINE]: the half-maximal effective concentration (EC50) in data set [3] is 80.3 µM; in the data set with HeLa it was more than 437 µM. The CC50 in data set [4] was more than 13.1 µM.
Regarding `[N-]=[N+]=NCCCCCCCCCCCC(=O)Nc1ccn([C@@H]2CS[C@H](CO)O2)c(=O)n1`, the concentration giving a half-maximal response (EC50) in [1] was 29.4 µM; in [2], 3.8 µM; in the data set on HeLa, more than 221 µM.
What is called IC50 is the concentration at which inhibition is half-maximal. A word on the IC90: it is the concentration at which the effect reaches the 90% level. On to `CCCCCCCCCCCCCC(=O)OC[C@@H]1O[C@H](n2ccc(N)nc2=O)CS1`, for which the IC50 was 0.0042 µM in data set [5]; 0.0019 µM in [6]; 0.0028 µM in [7]; 0.0433 µM in [8]; 5.09 µM in data set [9]. For the same compound, the IC90 in [5] was 0.015 µM; in [6] it was 0.0275 µM; in data set [7] it was 0.0311 µM; in data set [8], 0.253 µM; in data set [9] it was more than 6.83 µM. Further, the CC50 in data set [4] is more than 6.83 µM. For the same compound, the Drug uptake entry with CCRF-CEM [10] was “Active”. Moreover, the Drug metabolism entry in the data set with CCRF-CEM [11] and in the data set on CCRF-CEM [12] was “Active” in each case. Also, the concentration giving a half-maximal response (EC50) in data set [1] was 0.5 µM; in [2], 0.2 µM; with HeLa, more than 228 µM.
Regarding `CCSCCCCCCCCCCCC(=O)O`, the response in data set [13] was half-maximal at 9.4 µM (EC50).
As for `CCCCCCCCCCCCCC(=O)Nc1ccn([C@@H]2CS[C@H](COC(=O)CCCCCCCCCCCCC)O2)c(=O)n1`, the EC50 in data set [1] was more than 154 µM; in data set [2], 135 µM; in the data set with HeLa, more than 154 µM.
For `CCSCCCCCCCCCCCC(=O)OC[C@@H]1O[C@H](n2ccc(N)nc2=O)CS1`, the 50% effective concentration (EC50) is 2.3 µM in data set [1], 0.2 µM in [2] and more than 212 µM with HeLa.
The like results for `[N-]=[N+]=NCCCCCCCCCCCC(=O)OC[C@@H]1O[C@H](n2ccc(N)nc2=O)CS1` were, in that order, 0.9 µM, 0.7 µM and more than 221 µM.
Take `CCCCCCCCCCCCCC(=O)Nc1ccn([C@@H]2CS[C@H](CO)O2)c(=O)n1`: in [14], the “Ratio EC50” value is 115. Also, the concentration giving a half-maximal response (EC50) was 10.9 µM in data set [1], 0.7 µM in [2] and more than 228 µM in the data set with HeLa.
